Screening data: PubChem, several laboratories
An excerpt weighted towards active compounds, which were near 3.8% of everything screened.
B2AR ag: human beta-2 adrenergic receptor agonism by FAP; P07550; response, % (concentration not given with the values); actives 0.43% (n = 340,000); Am2.2-beta2AR cells, FAP receptor internalization, flow cytometry;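 active = response above a set limit, near 3 SD of response in nonfluorescent compounds, cut at about 42% in these data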
Target sequence (P07550 whole entry, looked up): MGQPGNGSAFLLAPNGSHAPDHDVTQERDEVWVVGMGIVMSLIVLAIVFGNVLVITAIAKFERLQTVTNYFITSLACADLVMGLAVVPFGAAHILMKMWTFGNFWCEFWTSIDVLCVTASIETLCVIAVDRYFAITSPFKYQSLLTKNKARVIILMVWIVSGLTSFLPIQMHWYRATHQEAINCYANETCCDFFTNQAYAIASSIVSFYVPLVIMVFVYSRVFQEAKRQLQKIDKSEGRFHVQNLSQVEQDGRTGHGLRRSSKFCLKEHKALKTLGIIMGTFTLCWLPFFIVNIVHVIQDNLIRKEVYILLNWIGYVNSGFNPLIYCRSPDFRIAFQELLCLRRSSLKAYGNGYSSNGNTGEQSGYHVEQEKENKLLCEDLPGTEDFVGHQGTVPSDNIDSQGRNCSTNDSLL
T cell modulator: modulates CD8 T cell binding to vesicles. 2C CD8+ T cell-vesicle binding, flow cytometry; active compounds read low. response (vesicle binding), % at 7 µM. actives 0.068% (n = 330,000). AID 2052;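 active = response, share of CD8 T cells binding vesicles, and their 90th percentile fluorescence all below set limits, cut at about 80% in these data, passing the limit was not always enough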;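 also: values below 100% mean blocked vesicle binding to the CD8+ T cells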
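Assay system – 2C mouse CD8+ T cells · Also added – QL9-loaded Drosophila micro-vesicles · Timing – Cell–vesicle co-incubation 1.5 h at 37 °C, staining 20 min on ice · Signal – flow cytometry of vesicle-bound cells · Measure – percent CD8+ FL2 mean versus row control · Controls – Peptide-free naked vesicles (low) and QL9 vesicles with 0.7% DMSO vehicle (high)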
Exocytosis inh: blocks lytic granule exocytosis; inhibition, % at 10 µM; actives 0.66% (n = 360,000); TALL-104 LAMP-1 surface exposure, flow cytometry; cells stimulated with thapsigargin and PMA; AID 651702;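 active = inhibition above about 55%, limit read from the data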
MPTP block: inhibitors of mitochondrial permeability transition pore | isolated mouse mitochondria, Ca2+ swelling absorbance, 30 min | inhibition, % at 10 µM | actives 1.4% (n = 360,000) | AID 602449;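 active = inhibition of 50% or more, scaled per plate between neutral and stimulator controls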;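 also: 0% = DMSO wells given calcium and 100% = 1 mM EGTA wells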
rCAG RNA binder: binds r(CAG) RNA repeats; r(CAG) RNA repeat, TO-PRO-1 dye displacement fluorescence; inhibition, % at 3 µM; actives 1.3% (n = 370,000); AID 651821;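 active = inhibition above the plate cutoff, the mean of all test compounds on that plate plus 3 SD, cut at about 35% in these data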;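 also: 0% = DMSO alone and 100% = 100 µM mitoxantrone as full dye displacement; higher means more dye released from RNA so lower well fluorescence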
V-ATPase pHluor: regulators of yeast V-ATPase proton transport; response, % at 10 µM; S. cerevisiae, pHLuorin cytosolic pH fluorescence; actives 0.37% (n = 350,000); in the data active = response mostly above about 7.3%, no sharp cut-off; inactive = mostly below about 5.4%; also: actives read high
* = called active by the depositor; i = inactive; . = not tested or not shown.

SMILES	B2AR ag	T cell modulator	Exocytosis inh	MPTP block	rCAG RNA binder	V-ATPase pHluor
O=C(Nc1ccc2nc(-c3ccco3)c(-c3ccco3)nc2c1)N1CCN(c2ccccn2)CC1	16	214	-6	4	44*	2
CS(=O)(=O)N1Cc2ccccc2CC1C(=O)OCC(=O)NCc1ccccc1 (stereo not drawn)	3	451	6	0	5	-2
S=c1[nH]nc(-c2cc3c(s2)-c2ccccc2CC3)o1	12	641	-1	0	48*	4
O=C(N/N=C/c1ccccc1F)c1ccccc1OCc1ccccc1	0	222	107*	0	3	0
COC(=O)C[C@@H]1CC[C@H]2[C@@H](COc3ccc(NS(=O)(=O)c4ccccc4F)cc3C(=O)N2C)O1	.	.	.	.	1	.
Cc1cc(S(=O)(=O)ON2C(=O)c3ccccc3C2=O)ccc1F	-3	507	-1	1	0	11*
CCn1nc(C)cc1C(=O)Sc1cccc(Cl)c1	1	880	68*	-1	42*	2
N=C1SCC(=O)N1c1ccccc1Cl	-4	245	0	0	1	1
CCCCOc1ccc(C(=O)NC2CCCCN(Cc3ccc(C)cc3)C2=O)cc1 (stereo not drawn)	.	.	.	.	4	.
CC1CCN(c2c3c(nc4ncnn24)CCCC3)CC1	.	.	.	.	-1	.
COC(=O)CN1CCN(C(=O)c2csc3ccccc23)CC1	.	.	.	.	6	.
O=[N+]([O-])CC(=Nc1ccc(Cl)cc1)N/N=C\c1oc(O)c2ccccc12	5	426	-2	-1	53*	0
c1ccc(-c2ccc(C3=Nn4c(nnc4-c4ccccn4)SC3)cc2)cc1	.	.	.	.	2	.
CCOc1ccc(-n2c(SCC(=O)c3ccc4ccccc4c3)nnc2-c2cccc(Cl)c2)cc1	.	.	.	.	15	.
Cc1ccc2[nH]c3c(N4CCN(Cc5ccc6c(c5)OCO6)CC4)ncnc3c2c1	.	.	.	.	-3	.
O=C(CC1SC2=NCCN2C1=O)Nc1ccc(Cl)cc1 (stereo not drawn)	19	195	-1	0	1	0
CCOc1ccccc1/C=C(\C(=O)O)c1ccc(S(=O)(=O)N2CCCCC2)s1	15	543	-3	1	45*	-4
CC(NC(=O)C(NC(=O)OCc1ccccc1)C(C)O)C(=O)OCc1ccccc1 (stereo not drawn)	.	.	.	.	2	.
O=C(CCCN1C(=O)/C(=C/c2ccc3c(c2)OCO3)SC1=S)Nc1cccc(C(=O)O)c1	2	609	-5	-1	51*	-3
O=C(c1ccccc1)c1c2c(cc3sc4ccccc4[n+]13)-c1cccc3cccc-2c13	-166	483	88*	45	24	-1
COC(=O)[C@]12C[C@H](CC(=O)N3CCN(C(=O)C4CC4)CC3)C(=O)N(Cc3ccc4c(c3)OCO4)C1=C[C@H](C(C)C)O[C@@H]2C1CC1	.	.	.	.	0	.
Cc1ccc2c(c1)-c1cc(C)ccc1C2=O	-1	.	-3	0	3	0
O=C1c2ccccc2C(=O)N1CCCc1cn(C[C@H]2CC[C@@H]([C@@H]3CC[C@H](Cn4cc(CCCN5C(=O)c6ccccc6C5=O)nn4)O3)O2)nn1	-7	308	67*	0	-7	-2
O=C(/C=C/c1ccc(-c2ccccc2[N+](=O)[O-])o1)c1ccc(F)cc1	2	253	80*	7	26	-1
CCCn1c(C(O)c2ccc(OC)cc2)nc2ccccc21 (stereo not drawn)	-5	162	-3	-1	-5	-2
SMILES	B2AR ag	T cell modulator	Exocytosis inh	MPTP block	rCAG RNA binder	V-ATPase pHluor
CCCNS(=O)(=O)/C=C/c1ccccc1	-3	190	0	0	0	-3
Cc1ccc(NC(=O)c2ccc(NCCCN3CCC(C)CC3)c([N+](=O)[O-])c2)cc1F	-4	276	68*	12	-1	0
COC(=O)c1cc2c(c3c4cc(F)ccc4n(S(=O)(=O)c4ccc(C)cc4)c13)C(=O)N(Cc1ccc(N(C)C)cc1)C2	.	.	.	.	13	.
COc1ccc(N2C(=O)c3n[nH]c(C(C)C)c3C2c2ccc(C)cc2)cc1 (stereo not drawn)	.	.	.	.	0	.
O=C(/C=C/c1ccccc1[N+](=O)[O-])c1ccccc1Br	57*	339	7	-2	0	2
Cc1ccc2cc(CCNS(=O)(=O)c3ccc(F)cc3)c(=O)[nH]c2c1C	43*	504	1	3	3	6
Cc1c(C)c(C)c2[nH]c(-c3ccc4c(c3)OCO4)nc2c1C	8	287	61*	2	.	-2
O=C(CSc1nnc(COc2ccccc2)n1-c1ccc(Cl)cc1)Nc1ccc2c(c1)OCCO2	.	.	.	.	7	.
N#CC(C#N)=C1C=C2C=C(N3CCCCCC3)CCC2CC1 (stereo not drawn)	.	.	47	12	i	234*
C[C@H]1[C@@H](C(=O)N2CCCC2)Cc2nc3ccccc3nc2C[C@@H]1c1ccccc1	.	.	.	.	4	.
O=C(CSCCO)Nc1cccc(C(F)(F)F)c1	3	425	0	0	-2	2
COc1ccccc1-c1cc(C(F)(F)F)nc(N2CCCCC2)n1	3	515	2	5	-2	1
COc1ccc(/C=C2\CN(Cc3ccccc3)C/C(=C\c3ccc(OC)c(O)c3)C2=O)cc1O	33	i	67*	0	14	3
Nc1c(C(=O)Nc2ccccc2)sc2nc(-c3ccco3)ccc12	5	166	0	2	35*	-2
CCN(Cc1ccccc1)c1ccc(/C=N/N=C(N)N)cc1	63*	494	5	4	23	-1
C=CCc1cc(C=O)cc(OCC)c1OCc1ccc(Cl)cc1	14	165	-4	2	0	0
COc1ccc(CCNC(=O)CN(c2ccccc2OC)S(=O)(=O)c2ccc(C)cc2)cc1	8	i	10	0	-6	0
COC(=O)[C@]12C[C@H](CC(=O)NCC3CCCCC3)C(=O)N(Cc3ccc(Cl)cc3Cl)C1=C[C@H](C(C)C)O[C@@H]2C1CC1	.	.	.	.	8	.
CCOC(=O)c1c(C)oc2c1c1c(c3ccccc32)OCN(Cc2cccnc2)C1	1	.	1	2	.	4
CCOC(=O)c1c(C)[nH]c(C(=O)CSc2ccccc2)c1C	-3	260	-4	-6	2	14*
O=S1(=O)c2ccc(N3CCN(Cc4ccccc4F)CC3)cc2Oc2ccccc2CN1Cc1cn(Cc2ccc(C(F)(F)F)cc2)nn1	.	.	.	.	13	.
Cc1ccc(S(=O)(=O)Nc2nc3ccccc3nc2NCC2CCCO2)cc1C (stereo not drawn)	-2	250	0	0	42*	-1
CC(C)C[C@H]1COc2cccc(F)c2S(=O)(=O)N1C	.	.	.	.	1	.
C#CCOCCOCCOCCNc1nc(N2CCN(C(=O)CCCCCCCCCCNC(=O)[C@H](CCCCN)n3cc(CCO)nn3)CC2)nc(N2CCN(C(=O)CCCCCCCCCCNC(=O)[C@@H]([C@H](C)O)n3cc(C)nn3)CC2)n1	87*	380	-4	-7	.	3
O=C(CO)N/N=C/c1ccccc1F	-3	481	-1	0	36*	0
